Hits are enriched below; roughly 3.5% of the tested compounds scored in any of these assays.
WT yeast gro inh: growth inhibition of WT yeast, mitochondrial fusion screen. mitochondrial fusion phenotypic screen, WT strain. inhibition, % at 10 µM. actives 2.1% (n = 190,000). AID 1362; in the data active means inhibition above about 58%; tested in S. cerevisiae
MEKK2mut PB1 HTS: signal of MEK5 binding to mutant human MEKK2 PB1 domain; bead flow cytometry, Alexa488-MEK5 binding to MEKK2 mutant; percent response, % at 10 µM; actives 0.35% (n = 290,000); in the data active means percent response above about 24%, passing the limit was not always enough
ABCG2 block: inhibitors of human ABCG2 transporter, ABCB1 counter-screen; Q9UNQ0; IgMXP3 cells, JC-1 efflux, flow cytometry; inhibition, % at 6.6 µM; actives 0.1% (n = 190,000);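 active means inhibition above 80%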;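 further: 0% = DMSO and 100% = nicardipine control wells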
Target sequence (Q9UNQ0 whole entry, looked up): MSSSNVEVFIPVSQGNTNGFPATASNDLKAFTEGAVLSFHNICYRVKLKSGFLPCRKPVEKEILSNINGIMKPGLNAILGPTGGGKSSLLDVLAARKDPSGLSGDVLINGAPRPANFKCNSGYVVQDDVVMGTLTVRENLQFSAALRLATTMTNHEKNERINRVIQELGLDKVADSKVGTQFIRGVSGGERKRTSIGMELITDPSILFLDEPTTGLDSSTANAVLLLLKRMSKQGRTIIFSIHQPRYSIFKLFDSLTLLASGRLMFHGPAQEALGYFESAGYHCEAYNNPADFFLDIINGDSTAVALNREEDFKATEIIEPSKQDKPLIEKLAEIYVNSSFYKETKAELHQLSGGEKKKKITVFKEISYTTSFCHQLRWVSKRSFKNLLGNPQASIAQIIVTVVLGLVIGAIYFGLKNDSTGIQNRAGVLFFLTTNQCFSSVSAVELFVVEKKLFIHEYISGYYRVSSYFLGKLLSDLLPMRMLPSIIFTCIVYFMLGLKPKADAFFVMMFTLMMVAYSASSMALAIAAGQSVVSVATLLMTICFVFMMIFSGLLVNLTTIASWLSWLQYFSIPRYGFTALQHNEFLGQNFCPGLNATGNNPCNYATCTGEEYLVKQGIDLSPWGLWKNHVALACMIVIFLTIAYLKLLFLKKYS
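Read-out basis: Efflux inhibition in percent versus controls | Test system: ABCG2 IgMXP3 and barcoded ABCB1 CCRF-Adr cell mix | Quantity: 3 million cells/mL in well | Schedule: 10 min at 25 °C | Control set: Nicardipine as high control, DMSO as low control | Reagent: JC-1 as fluorescent efflux pump substrate | Signal: Flow cytometry of retained JC-1 fluorescence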
MEKK3 PB1 HTS: MEKK3-MEK5 PB1 interaction, increase or decrease | Q99759 | bead-based flow cytometry, Alexa488-MEK5 binding to MEKK3; actives lie on both sides; 0 = blocked by unlabeled MEK5, 100 = vehicle | binding response (% of control), % at 10 µM | actives 1.4% (n = 290,000) | AID 1529;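 active means binding response more than 3 SD above or below the average of its plate-row segment, actives on both sides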;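 further: Alexa488 bead fluorescence after subtracting the streptavidin-only scavenger bead signal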
ABCB1 block: blocks JC-1 efflux by human ABCB1 transporter | P08183 | CCRF-Adr cells, flow cytometry | inhibition, % at 6.6 µM | actives 0.067% (n = 190,000); in the data active means inhibition above about 40%;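 further: 0% = vehicle and 100% = reference inhibitor; higher value means more JC-1 retained so stronger ABCB1 efflux block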
MEKK2 WT-MEK5: raises or lowers MEK5 binding to wildtype human MEKK2 PB1 domain | Q9Y2U5 | bead flow cytometry, Alexa488-MEK5 binding to MEKK2 WT; actives lie on both sides | actives 1.1% (n = 290,000) | binding response (% of control), % at 10 µM | AID 1531; in the data active means binding response below about 67% or above about 130%
ABCB1 single pt: confirmation of human ABCB1 transporter inhibitors, ABCG2 counter-screen | shares compounds with ABCG2 block | CCRF-Adr cells, JC-1 efflux, flow cytometry | inhibition, % at 6.6 µM | actives 7% (n = 270);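 active means inhibition of pump activity above 50%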;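 further: 0% = DMSO and 100% = nicardipine full pump inhibition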
ABCG2 single pt: confirmation of human ABCG2 transporter inhibitors, ABCB1 counter-screen; inhibition, % at 6.6 µM; AID 1453; shares compounds with ABCG2 block; IgMXP3 cells, JC-1 efflux, flow cytometry; actives 6% (n = 270);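 active means inhibition above 50%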;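 further: 0% = DMSO wells and 100% = nicardipine pump inhibitor wells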
IgMXP3 autofluor: compound fluoresces at 488/530 nm in IgMXP3 cells. AID 1480. compound autofluorescence 488/530 nm, flow; active compounds read high. fluorescence at 6.6 µM. shares compounds with ABCG2 block. actives 30% (n = 270);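 active means fluorescence in ABCG2-expressing cells above the plate's control-well mean plus 3 SD, cut at about 15 in these data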;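 further: median cell fluorescence with compound minus that of DMSO-treated control cells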
CCRF autofluor: CCRF-Adr autofluorescence flag for ABCB1 confirmation; shares compounds with ABCG2 block; CCRF-Adr cells, compound autofluorescence 488/530 nm, flow cytometry; active compounds read high; fluorescence at 6.6 µM; actives 30% (n = 270);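 active means fluorescence beyond the plate control mean plus 3 SD, with a fluorescence-to-maximum score over 2, cut at about 25 in these data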
* hit, by the source's call; x = no result shown; + = active, no number.

SMILES | WT yeast gro inh | MEKK2mut PB1 HTS | ABCG2 block | MEKK3 PB1 HTS | ABCB1 block | MEKK2 WT-MEK5 | ABCB1 single pt | ABCG2 single pt | IgMXP3 autofluor | CCRF autofluor
Cc1nn(CC(=O)NCc2ccc(-n3cccn3)cc2)c(C)c1[N+](=O)[O-] | -2.5 | 1.0 | 12.5 | 101.0 | 2.5 | 103.0 | x | x | x | x
O=C(O)CC1(CC(=O)Nc2cccc(C(=O)O)c2)CCCC1 | x | -4.0 | x | 97.0 | x | 97.0 | x | x | x | x
COc1ccccc1CNc1ncnc2nc[nH]c12 | -23.0 | 9.0 | 7.0 | 110.0 | 0.7 | 107.0 | x | x | x | x
O=C1N=c2ccccc2=C1c1sc(=O)[nH]c1O | x | -2.0 | x | 94.0 | x | 92.0 | x | x | x | x
CN(C)CCN(C(=O)c1ccc2ccccc2c1)c1nc2cc3c(cc2s1)OCCO3 | x | 13.0 | x | 102.0 | x | 125.0 | x | x | x | x
O=C(O)c1ccccc1S(=O)(=O)CC(=O)N1CCCCC1 | x | -1.0 | x | 100.0 | x | 99.0 | x | x | x | x
CCc1cccc(CC)c1NC(=O)CSc1nnc(CCC(=O)O)c(=O)[nH]1 | -6.7 | -2.0 | 3.5 | 102.0 | 0.2 | 101.0 | x | x | x | x
CC(=O)Oc1c(/C=C(\C#N)C(N)=O)[nH]c2ccccc12 | 32.8 | -2.0 | 199.9* | 100.0 | 163.3* | 99.0 | -18.4 | -1.4 | 132* | 272*
CCCCc1ccc(NC(=O)C(=O)NCCN2CCN(Cc3ccc([N+](=O)[O-])cc3)CC2)cc1 | 17.8 | 14.0 | -0.1 | 105.0 | 0.6 | 107.0 | x | x | x | x
COc1cc(CC(=O)NNC(=O)c2cc(C)oc2C)cc(OC)c1OC | -11.8 | 9.0 | 0.6 | 101.0 | -0.1 | 105.0 | x | x | x | x
COc1cc(/C=C2/CCc3ccccc3C2=O)cc(OC)c1OC | 5.9 | 20.0 | 87.4* | 105.0 | 6.7 | 120.0 | 2.0 | 44.3 | -1.64 | -1.69
c1ccc(OCc2nc(-c3ccncc3)no2)cc1 | -9.6 | -7.0 | 111.3* | 104.0 | 3.5 | 93.0 | 1.2 | 4.0 | -1.49 | -2.24
CCOC(=O)C1=C(CNCc2ccc(C)cc2)NC(=O)NC1c1cc(C)ccc1C (configuration not stated) | 24.9 | 1.0 | 24.7 | 98.0 | 40.4 | 102.0 | 14.7 | 12.7 | -1.79 | -4.64
COCCn1c(SCC(=O)N2CCc3ccccc3C2)nc2cc(Cl)ccc2c1=O | 14.7 | -2.0 | 26.3 | 98.0 | 32.9 | 95.0 | 26.9 | 29.3 | -1.54 | -3.59
CCOC(=O)c1sc2cc([N+](=O)[O-])cc(SCCO)c2c1N | 7.0 | -4.0 | 81.8* | 93.0 | 2.5 | 90.0 | 0.9 | 21.1 | 1.41 | -0.69
CN(CCc1ccccc1)C(=O)CCc1nnc(Cc2ccc3c(c2)OCO3)o1 | x | -1.0 | x | 99.0 | x | 105.0 | x | x | x | x
Cc1ccccc1-n1c(SCC(=O)Nc2ccccc2)nc2nc3c(cc2c1=O)CCCC3 | 5.2 | 1.0 | 35.9 | 106.0 | 45.6* | 103.0 | 47.7 | 23.5 | 0.71 | 91.2*
CCC(C)c1ccc(NC(=S)NCCn2cc(Br)cn2)cc1 (configuration not stated) | 57.3 | -3.0 | 126.4* | 93.0 | 7.3 | 96.0 | 1.5 | 33.6 | -1.74 | -3.24
CCCCN(C)C1=CC2=CC(=C(C#N)C#N)CCC2CC1 (configuration not stated) | -18.1 | -8.0 | 84.9* | 101.0 | + | 86.0 | 163.6* | 49.3 | 43.6* | 232*
Cc1cc(C)n(-c2ccc(Cl)c(C(=O)Nc3cc(C(F)(F)F)ccc3Cl)n2)n1 | 3.1 | 4.0 | 116.3* | 104.0 | 9.0 | 111.0 | 5.4 | 14.9 | -1.14 | -1.49
COc1cccc(C2C(C(=O)Nc3nc4ccccc4s3)=C(C)NC3=C2C(=O)CC(C)(C)C3)c1OC (configuration not stated) | 26.3 | 1.0 | 5.8 | 99.0 | 44.6* | 98.0 | 59.0* | 12.0 | 28.6* | 4.26
COc1ccc(/C=N/Nc2cc(=O)n(C)c(=O)n2C)cc1OC | 9.1 | 7.0 | 88.2* | 94.0 | 2.9 | 105.0 | 2.2 | 48.3 | 23.3* | 7.91
O=C(O)CC1(c2ccc(F)cc2)C2CC3CC(C2)CC1C3 (configuration not stated) | x | 12.0 | x | 111.0 | x | 112.0 | x | x | x | x
CCc1nnc(NS(=O)(=O)c2ccc(NC(=O)/C=C/c3ccc(OC)cc3OC)cc2)s1 | 6.2 | -1.0 | -3.3 | 101.0 | -1.0 | 103.0 | x | x | x | x
COc1cccc(-c2nc(N3CC(C)CC(C)C3)c3ccccc3n2)c1O (configuration not stated) | 7.5 | x | 61.3 | x | 12.2 | x | 72.3* | 45.6 | -1.94 | -4.89
SMILES | WT yeast gro inh | MEKK2mut PB1 HTS | ABCG2 block | MEKK3 PB1 HTS | ABCB1 block | MEKK2 WT-MEK5 | ABCB1 single pt | ABCG2 single pt | IgMXP3 autofluor | CCRF autofluor
O=[N+]([O-])c1ccc(N2CCN(c3ccccc3F)CC2)c(S(=O)(=O)N2CCOCC2)c1 | 0.0 | -2.0 | x | 99.0 | x | 99.0 | 0.9 | 5.2 | -1.34 | 0.76
Cc1cnc(CNC(=O)CC2C(=O)NCCN2Cc2cccc(F)c2F)cn1 (configuration not stated) | x | 12.0 | x | 103.0 | x | 106.0 | x | x | x | x
Cc1c(Cc2ccccc2)c(=O)oc2cc(OC(C)C(=O)NCC3CCC(C(=O)O)CC3)c(Cl)cc12 (configuration not stated) | x | 5.0 | x | 105.0 | x | 101.0 | x | x | x | x
N#CC(C#N)=C1C=C2C=C(N3CCCCC3)CCC2CC1 (configuration not stated) | 1.3 | -6.0 | 51.4 | 100.0 | 169.7* | 86.0 | 62.4* | 62.0* | 17.3* | 66.9*
CCC(=O)c1ccc(OCC(=O)NCC2(N3CCCCC3)CCCCC2)cc1 | -9.3 | -13.0 | 2.8 | 80.0 | -0.4 | 89.0 | x | x | x | x
O=C(Nc1cccc(Cl)c1)Nc1ccc2c(c1)OCO2 | 16.6 | 5.0 | 74.0 | 108.0 | 0.9 | 113.0 | 10.5 | 18.0 | 8.66 | 11.5
COn1c(-c2ccccc2)nc2c1CCc1c-2no[n+]1[O-] | -10.5 | 8.0 | 74.2 | 112.0 | -0.8 | 115.0 | -0.7 | 28.3 | 0.61 | -2.99
CCN(CC)C1=CC2=CC(=C(C#N)C#N)CCC2CC1 (configuration not stated) | 21.6 | -6.0 | 43.5 | 93.0 | 83.7* | 90.0 | 24.3 | 74.2* | 18.8* | 40*
CCCCN1C(=O)c2ccc(C(=O)NCc3ccco3)cc2C1=O | x | 7.0 | x | 102.0 | x | 106.0 | x | x | x | x

Compound activity deposited in PubChem by several laboratories.
